According to article PMC5944575 (Clinical and Translational Science, 2018):
≈ marks a conversion by molar mass, not a printed value.

Assays:
5‐LO [1] = details: cited from earlier work
5‐LO [2] = details: at‐risk patients with CAD ref 15; cited from earlier work
[3] = system: LTB4 production in human whole blood; assay: LTB4 production in human whole blood in vitro; assay type: cell-based; details: read-out: IC50, inhibition of LTB4 production
Caco‐2 = assay: Caco-2 permeability and efflux; assay type: in vitro ADME
[4] = Human plasma protein binding; assay type: in vitro ADME
[5] = Pharmacokinetics, multiple ascending dose; assay type: in vivo, human
Procedure, shortened: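 Amorphous oral suspension was given once daily for 10 days to fasted healthy men (n = 6 per dose), with intensive sampling on days 1 and 10. K₂EDTA plasma and urine were measured by LC-MS/MS with a ¹³C₆-labelled internal standard (validated 1–1,000 nmol/L plasma, 20–20,000 nmol/L urine). Noncompartmental analysis on actual times; CL/F = dose/AUC; CLR = amount excreted unchanged/AUC.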

[6] = Pharmacokinetics, single ascending dose; assay type: in vivo, human; details: for AUC / CL/F / CLR / t½ / Cmax: geometric mean (%CV); for Tmax: median (range)
Procedure, shortened: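 Fasted (10 h overnight) healthy men received single oral doses of amorphous suspension, n = 6 per dose. K₂EDTA plasma and pooled urine were assayed by LC-MS/MS with a ¹³C₆-labelled internal standard (validated 1–1,000 nmol/L plasma, 20–20,000 nmol/L urine). Noncompartmental analysis used log-linear trapezoidal AUC extrapolated to infinity; CL/F = dose/AUC; CLR = amount excreted unchanged/AUC.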

[7] = Solubility of amorphous and crystalline form; assay type: physicochemical; details: amorphous
logD = assay type: physicochemical; details: pH 7.4
[8] = system: ex vivo calcium ionophore stimulated LTB4 production in whole blood; design: species or system human
Procedure, shortened: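 Lithium-heparin blood was drawn from dosed subjects 24 h before and just before dosing, then at set times after (SAD to 48 h; MAD daily predose and after last dose). Blood aliquots were stimulated in duplicate with 30 μM calcium ionophore A23187 or DMSO at 37°C, 100 rpm, for 30 min, then stopped on ice with EGTA. LTB₄ in plasma was measured by supported liquid extraction LC-MS/MS, against a baseline of the mean day 1/predose value.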

[9] = system: cytochrome P450 (CYP)3A4 and CYP3A5; assay: In vitro metabolism studies; assay type: in vitro ADME
[10] = Clinical safety and tolerability in healthy subjects; assay type: in vivo, human; details: for subjects reporting headache: active drug
Procedure, shortened: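 Healthy men aged 18–50 (BMI 18–30 kg/m², 50–100 kg), randomized, single-blind, placebo-controlled. SAD: single oral suspension doses of 25–1,200 mg, with sentinel pairs reviewed to 24 h. MAD: 60–600 mg once daily for 10 days. Vital signs, ECG, telemetry, clinical laboratory tests and adverse events were recorded before and after dosing and at follow-up 7–10 days post final dose.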

[11] = Human intestinal Ussing chamber metabolism; assay type: in vitro ADME; details: data not shown
[12] = 60 mg OD, day 10, geometric mean (%CV)
[13] = 180 mg OD, day 1, geometric mean (%CV)
[14] = 180 mg OD, day 10, geometric mean (%CV)
[15] = 360 mg OD, day 1, geometric mean (%CV)
[16] = 360 mg OD, day 10, geometric mean (%CV)
[17] = 600 mg OD, day 1, geometric mean (%CV)
[18] = 600 mg OD, day 10, geometric mean (%CV)

C[C@H](C#Cc1ccc(Cc2ccc(F)cc2)s1)N(O)C(N)=O [VIA‐2291, Atreleuton]
ex vivo stimulated LTB4 production (5‐LO [1]; patients with ACS ref 13): reduced
noncalcified plaque volume (5‐LO [1]; patients with ACS ref 13): reduced
left ventricular ejection fraction (5‐LO [1]; patients with ACS, dose dependent ref 13, 14): improved

CC(c1cc2ccccc2s1)N(O)C(N)=O (centres unmarked) [zileuton]
flow‐mediated dilation in the brachial artery (5‐LO [2]): improved
leukotriene production in blood (5‐LO [2]): inhibited

Cc1cc(-c2ccc(C(=O)[C@@H]3CCCC[C@H]3C(=O)Nc3cnn4c3C(=O)NCC4)cc2)n[nH]1 [AZD5718]
IC50 [3]: 0.039 µM
Papp (Caco‐2): 24 10^−6 cm/s
efflux ratio (Caco‐2): 7.4
human plasma protein binding [4]: 95.7%
AUCτ ([5]; 60 mg OD, day 1, geometric mean (%CV)): 1,018 (22.4) nmol*h/L
Tmax ([5]; 60 mg OD, day 1, median (range)): 0.8 (0.5–2.0) h
Cmax ([5]; 60 mg OD, day 1, oral amorphous suspension, N = 6, geometric mean (%CV)): 167 nM
AUCτ [5, 12]: 1,386 (27.4) nmol*h/L
CL/F [5, 12]: 96.9 (27.4) L/h
CLR [5, 12]: 0.64 (16.0) L/h
Cmax [5, 12]: 220 nM
t½ [5, 12]: 11.6 (6.7) h
Tmax ([5]; 60 mg OD, day 10, median (range)): 0.5 (0.5–1.0) h
AUCτ [5, 13]: 3,732 (41.2) nmol*h/L
Cmax [5, 13]: 847 nM
Tmax ([5]; 180 mg OD, day 1, median (range)): 1.0 (1.0–1.0) h
AUCτ [5, 14]: 5,128 (46.9) nmol*h/L
CL/F [5, 14]: 78.6 (46.9) L/h
CLR [5, 14]: 0.75 (16.0) L/h
Cmax [5, 14]: 1240 nM
t½ [5, 14]: 11.2 (13.0) h
Tmax ([5]; 180 mg OD, day 10, median (range)): 1.0 (1.0–1.0) h
AUCτ [5, 15]: 10,350 (28.8) nmol*h/L
Cmax [5, 15]: 2560 nM
Tmax ([5]; 360 mg OD, day 1, median (range)): 1.0 (1.0–2.0) h
AUCτ [5, 16]: 12,760 (31.0) nmol*h/L
CL/F [5, 16]: 63.1 (31.0) L/h
CLR [5, 16]: 0.99 (5.2) L/h
Cmax [5, 16]: 3210 nM
t½ [5, 16]: 9.1 (10.7) h
Tmax ([5]; 360 mg OD, day 10, median (range)): 1.0 (1.0–1.0) h
AUCτ [5, 17]: 16,290 (48.6) nmol*h/L
Cmax [5, 17]: 4930 nM
Tmax ([5]; 600 mg OD, day 1, median (range)): 1.0 (1.0–1.0) h
AUCτ [5, 18]: 23,170 (47.4) nmol*h/L
CL/F [5, 18]: 58.0 (47.4) L/h
CLR [5, 18]: 0.72 (23.3) L/h
Cmax [5, 18]: 5690 nM
t½ [5, 18]: 9.9 (29.2) h
Tmax ([5]; 600 mg OD, day 10, median (range)): 1.5 (1.0–3.0) h
accumulation on repeated dosing ([5]; Ctrough, once daily dosing): small accumulation
time to steady state ([5]; repeated once daily dosing, Ctrough, visual inspection): ~3 days
AUC ([6]; 25 mg single dose): 376.3 (38.1) nmol*h/L
CL/F ([6]; 25 mg single dose): 148.8 (38.1) L/h
CLR ([6]; 25 mg single dose): 0.68 (39.4) L/h
t½ ([6]; 25 mg single dose): 10.3 (51.0) h
Tmax ([6]; 25 mg single dose): 3.0 (1.0–6.0) h
AUC ([6]; 50 mg single dose): 727.0 (15.4) nmol*h/L
CL/F ([6]; 50 mg single dose): 153.9 (15.4) L/h
CLR ([6]; 50 mg single dose): 0.62 (14.7) L/h
Cmax ([6]; 50 mg single dose): 81.6 nM
t½ ([6]; 50 mg single dose): 12.5 (33.3) h
Tmax ([6]; 50 mg single dose): 1.0 (1.0–3.0) h
AUC ([6]; 100 mg single dose): 1,441 (45.3) nmol*h/L
CL/F ([6]; 100 mg single dose): 155.6 (45.3) L/h
CLR ([6]; 100 mg single dose): 0.66 (41.0) L/h
Cmax ([6]; 100 mg single dose): 170 nM
t½ ([6]; 100 mg single dose): 12.7 (35.7) h
Tmax ([6]; 100 mg single dose): 1.0 (0.5–3.0) h
AUC ([6]; 300 mg single dose): 8,462 (20.1) nmol*h/L
CL/F ([6]; 300 mg single dose): 79.4 (20.1) L/h
CLR ([6]; 300 mg single dose): 0.67 (23.7) L/h
Cmax ([6]; 300 mg single dose): 2360 nM
t½ ([6]; 300 mg single dose): 13.7 (43.9) h
Tmax ([6]; 300 mg single dose): 1.0 (0.5–1.0) h
AUC ([6]; 600 mg single dose): 18,810 (42.1) nmol*h/L
CL/F ([6]; 600 mg single dose): 71.5 (42.1) L/h
CLR ([6]; 600 mg single dose): 0.70 (15.4) L/h
Cmax ([6]; 600 mg single dose): 5050 nM
t½ ([6]; 600 mg single dose): 11.4 (18.0) h
Tmax ([6]; 600 mg single dose): 1.0 (1.0–2.0) h
AUC ([6]; 1,200 mg single dose): 35,840 (33.8) nmol*h/L
CL/F ([6]; 1,200 mg single dose): 75.0 (33.8) L/h
CLR ([6]; 1,200 mg single dose): 0.62 (12.1) L/h
Cmax ([6]; 1,200 mg single dose): 6880 nM
t½ ([6]; 1,200 mg single dose): 10.3 (19.0) h
Tmax ([6]; 1,200 mg single dose): 1.5 (1.0–2.0) h
relative bioavailability of the crystalline formulation compared with the amorphous formulation ([6]; SAD, oral suspensions, results not presented): much lower
mean terminal half‐life ([6]; after single dose administration and at steady state, all doses): 10 to 12 h
dose‐linearity of exposure ([6]; single and multiple administration, except Ctrough in the MAD): more than dose proportional increase in exposure
median Tmax ([6]; single and multiple dose, amorphous suspension, fasted): ~1 h
renal clearance as share of total oral clearance ([6]; unchanged drug in urine): ~1%
solubility [7]: 20 µM (≈ 8.93 µg/mL)
logD (logD): 2.9
LTB4 production inhibition throughout the day ([8]; MAD, 180, 360, and 600 mg doses, last day of repeated dosing): > 80%
mean LTB4 inhibition throughout the whole day ([8]; SAD, single doses of 300–1,200 mg): > 80%
fold lower IC50 for ex vivo stimulated LTB4 inhibition ([8]; compared with both AM103 and VIA2291): ~100 fold
CYP‐isoforms involved in the metabolism [9]: (CYP)3A4 and CYP3A5
subjects experiencing an AE on active drug ([10]; MAD study): 10 subjects
subjects reporting headache ([10]; MAD study): five
serious adverse events ([10]; SAD 25–1,200 mg and MAD 60–600 mg): no serious adverse events
safety and tolerability findings ([10]; SAD and MAD, healthy subjects): No clinically relevant safety and tolerability findings
subjects experiencing an AE on active drug ([10]; SAD study): 17 subjects
subjects reporting headache ([10]; SAD study): three
maximal tolerated dose ([10]; up to 1,200 mg single, 600 mg OD for 10 days): not established
metabolism kinetics [11]: saturable metabolism
